A selection: hits, their analogues and other compounds. The true share with any hit is near 3.8%.
SIRT5 block: SIRT5 desuccinylase inhibitors, primary screen, biochemical, fluorescence imaging, single point, set 5 | NAD-dependent protein deacylase sirtuin-5, mitochondrial (Homo sapiens), Q9NXA8 | Purified SirT5, succinyl-peptide AMC, trypsin-coupled fluorescence | inhibition, % at 15 µM | 330,000 compounds, 1.1% hits | AID 652115, 2013; in the data active means inhibition above about 15%; inconclusive means no clear call, values can overlap the other calls
Target sequence (Q9NXA8 whole entry, looked up): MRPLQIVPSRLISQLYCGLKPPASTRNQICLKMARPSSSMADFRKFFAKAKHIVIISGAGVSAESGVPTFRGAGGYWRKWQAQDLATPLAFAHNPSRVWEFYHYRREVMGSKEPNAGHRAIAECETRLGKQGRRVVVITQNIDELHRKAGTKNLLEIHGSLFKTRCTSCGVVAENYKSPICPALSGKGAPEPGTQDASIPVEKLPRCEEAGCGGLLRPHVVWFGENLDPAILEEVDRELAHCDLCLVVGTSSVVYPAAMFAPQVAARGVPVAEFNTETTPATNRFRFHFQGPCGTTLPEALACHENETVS
FGF22 binding: binders of human FGF22 protein, primary screen, FGF22 synaptogenesis inhibitor project, biophysical, thermal shift, single point; AID 651658, 2012; Fibroblast growth factor 22 (Homo sapiens), Q9HCT0; activity (Tm shift, normalised), % at 9.99 µM; recombinant FGF22 thermal shift, SYPRO orange fluorescence; percent of sucrose octasulfate shift, DMSO zero; 340,000 compounds, 1.5% hits;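 active means mean Tm shift, scaled 0 neutral to 100 positive control, at about 1.3% or above, every replicate too, limit read from the data; inconclusive means no clear call, values can overlap the other calls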
Target sequence (Q9HCT0 whole entry, looked up): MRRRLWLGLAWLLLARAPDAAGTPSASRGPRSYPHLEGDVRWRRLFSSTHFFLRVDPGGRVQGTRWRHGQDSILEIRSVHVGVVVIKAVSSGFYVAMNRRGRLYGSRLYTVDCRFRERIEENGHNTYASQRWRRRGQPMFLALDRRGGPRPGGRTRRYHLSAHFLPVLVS
DENV2 CPE rescue: inhibitors of DENV2 cytopathic effect, primary screen, cell-based, plate reader, single concentration | 350,000 compounds, 1.7% hits | CPE inhibition, % at 9.99 µM | DENV2-infected cells, cytopathic effect rescue; in the data active means CPE inhibition above about 20%, passing the limit was not always enough; inconclusive means no clear call, values can overlap the other calls; tested in BHK-21 cells;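 further: 0% = median of neutral control wells and 100% = median of positive control wells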
XiGFP reactiv: activators of inactive X chromosome reactivation, primary screen, imaging, XiGFP fibroblasts, GFP high-content imaging, set 2 | XiGFP mouse fibroblasts, % GFP-positive cells imaging, 3 d; cells co-treated with 5-aza-dC sensitizer; scaled so ellipticine positive control = 100% | activation, % at 7.58 µM | 360,000 compounds, 0.055% hits | AID 743238, 2013;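 active means mean normalized replicate activation at least 10% and every replicate at or above 10%; inconclusive means only one of the two criteria met; inactive means mean below 10% and not all replicates reach 10%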;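 further: 0% = median of on-plate neutral control wells and 100% = ellipticine 6 µM median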
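Material: XiGFP fibroblasts, SV40-immortalized. Buffer or medium: DMEM plus 5-aza-dC sensitizer. Compound: single concentration per compound, delivered by pin transfer. Times: 3 days compound exposure. Controls: ellipticine 6 µM.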
FN deposition inh: inhibitors of fibronectin matrix deposition, primary screen, AH1F cells, Alexa488-fibronectin fluorescence, plate reader. AH1F fibroblasts, overnight. 350,000 compounds, 0.086% hits. inhibition, % at 12.6 µM;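 active means mean inhibition across replicates of 30% or more, regardless of how many single replicates reach that level; inconclusive means mean under 30% yet at least half of replicates reach 30%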;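 further: positive control wells lacked labelled fibronectin entirely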
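material = AH1F fibroblast monolayer depositing Alexa488-labelled fibronectin into matrix | amount = 10000 AH1F cells/well | buffer or medium = DMEM plus 2% serum, read in PBS | incubation = 1 h cell adhesion before compound, then overnight fibronectin incubation | detection = fluorescence at 485 nm excitation, 525 nm emission | evaluation = percent inhibition as loss of matrix-bound fibronectin fluorescence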
ARNT TACC3 PPI: disruptors of ARNT/TACC3 protein interaction, primary screen, biochemical, AlphaScreen, single concentration; AlphaScreen His-ARNT PAS-B/GST-TACC3 binding, luminescence; TACC3 fragment carries E629A point mutation; AID 623870, 2012; 390,000 compounds, 0.66% hits; inhibition, % at 9.99 µM; Transforming acidic coiled-coil-containing protein 3 (Homo sapiens), Q9Y6A5;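 active means mean inhibition of replicates at least 50% and at least half of replicates each reaching 50%; inconclusive means half or more replicates reach 50% but mean below 50%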;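 further: 0% = complete ARNT plus TACC3 wells and 100% = ARNT alone without TACC3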
* hit, by the source's call; u = inconclusive; x = no result given.

SMILES	SIRT5 block	FGF22 binding	DENV2 CPE rescue	XiGFP reactiv	FN deposition inh	ARNT TACC3 PPI
Cc1ccc(S(=O)(=O)N(C)C[C@@H]2OCCCC[C@H](C)Oc3ccc(NS(=O)(=O)c4c(C)noc4C)cc3C(=O)N([C@@H](C)CO)C[C@@H]2C)cc1	13	0	81*	0	5	-2
CC(=O)N1[C@H](CO)[C@H](c2ccc(C3=CCCC3)cc2)[C@@H]1CNC(=O)CN(C)C	x	x	15	0	8	0
COc1ccc(CC(=O)OCn2nnc3ccccc3c2=O)cc1OC	0	0	-1	1	1	-36
CC(C)NC(=O)Nc1cccc2c1O[C@H](CN(C)C(=O)NC(C)C)[C@@H](C)CN([C@H](C)CO)C2=O	-2	0	u	0	-4	-8
CCC(=O)Nc1ccc2c(c1)OC[C@@H](C)N(CC1CCCCC1)C[C@H](C)[C@H](OC)CN(C)C2=O	x	x	x	0	6	x
CCc1cc(Cn2nc(-c3ccccc3)cc2C(=O)NCc2cccc(Br)c2)on1	x	0	90*	0	0	2
C[C@@H]1CN([C@H](C)CO)C(=O)c2cc(NS(C)(=O)=O)ccc2O[C@@H](C)CCCCO[C@@H]1CN(C)Cc1ccc2c(c1)OCO2	-3	0	-2	0	x	-7
O=C(O)CC1C(=O)NCCN1Cc1cccs1 (stereo not given)	-2	0	0	0	-4	6
COc1ccc(OC)c2c1C(=O)C(Cl)=C(Cl)C2=O	2	0	-11	8	60*	-2
O=C(Nc1cc(Cl)cc(Cl)c1)N[C@@H]1CC[C@H](CCNS(=O)(=O)c2cccc(F)c2)O[C@@H]1CO	3	0	4	0	1	x
O=C(/C=C/c1ccccc1Cl)Nc1cccc(S(=O)(=O)NC2=NCCCCC2)c1	x	x	x	0	-1	3
Cc1noc(C)c1NC(=O)Nc1ccc2c(c1)CC(=O)N([C@@H](C)CO)C[C@@H](C)[C@@H](CN(C)S(C)(=O)=O)O2	x	0	-4	0	x	-4
Cc1ccc(C(=O)N/C(=C\c2ccc3c(c2)OCO3)C(=O)Nc2ccc(C(=O)O)cc2)cc1	4	43*	-5	0	9	0
Cc1c(C)n2c(SCC(=O)Nc3ccc4c(c3)OCCO4)nnc2[nH]c1=O	-5	44*	11	0	3	4
Cc1ccc2[nH]c(=O)cc(C(=O)OC(C)C)c2c1	5	43*	19	0	-25	0
CCC(=O)N1[C@@H](CO)[C@@H](c2ccc(-c3ccccc3C)cc2)C12CN(C(C)=O)C2	-4	0	60*	1	1	x
CC(C)OCCCn1c(SCC(=O)N2CCc3ccccc32)nc2ccccc2c1=O	21*	0	-14	0	-4	-11
C[C@@H]1CN([C@@H](C)CO)C(=O)c2cccc(NC(=O)Nc3ccc(C(F)(F)F)cc3)c2O[C@H]1CN(C)C(=O)NC1CCCCC1	101*	0	1	0	x	-11
Cc1ccc(N/N=C(\C#N)C(N)=S)cc1C	-3	44*	-5	0	-18	-5
C[C@H](CO)N1C[C@H](C)[C@@H](CN(C)C(=O)Nc2cccc3ccccc23)OCCCC[C@H](C)Oc2ccc(NC(=O)Nc3ccc4c(c3)OCO4)cc2C1=O	5	1.7*	0	0	x	-5
COc1ccc(CN(C)C[C@H]2Oc3c(NC(=O)c4ccc(-c5nccs5)cc4)cccc3C(=O)N([C@@H](C)CO)C[C@@H]2C)cc1	24*	0	22*	-1	x	10
CN(C)C(=O)C[C@H]1CC[C@H]2[C@@H](COC[C@@H](O)CN2CC2CCCC2)O1	-1	0	8	1	-6	x
O=C(NCCc1csc(-c2cccnc2)n1)c1ccccc1Br	15*	0	-1	0	6	-4
C[C@@H]1CN([C@H](C)CO)C(=O)c2cc(NS(=O)(=O)c3ccc(F)cc3)ccc2O[C@H]1CN(C)Cc1ccc(Oc2ccccc2)cc1	0	0	6	0	3	3
O=C(NC(=S)N1CCN(c2nc(-c3ccccc3)cs2)CC1)c1cncc(Br)c1	-2	43*	2	0	-4	22
SMILES	SIRT5 block	FGF22 binding	DENV2 CPE rescue	XiGFP reactiv	FN deposition inh	ARNT TACC3 PPI
C[C@@H]1CCCCO[C@@H](CN(C)C(=O)Nc2cccc3ccccc23)[C@H](C)CN([C@@H](C)CO)C(=O)c2cc(NC(=O)Nc3ccc4c(c3)OCO4)ccc2O1	-2	x	2	-1	x	-5
C[C@H]1CN([C@@H](C)CO)C(=O)c2cc(C#CCN(C)C)cnc2O[C@@H]1CN(C)C(=O)CN1CCOCC1	1	0	15	0	3	-5
C=CCc1c(C)nc(-c2ccccc2)nc1N/N=C/c1ccncc1	-2	43*	-4	0	2	-4
COc1ccc(Br)cc1CN1CCCC(C(=O)N2CCCCC2)C1 (stereo not given)	x	x	x	x	2	0
O=S(=O)(Nc1cc2nc3ccccc3nc2n1Cc1ccccc1)c1ccc(Cl)cc1	1	0	x	78*	5	x
COc1ccccc1-c1ccc(C2[C@H]3CNC[C@@H]2N3C(=O)Nc2ccccc2F)cc1 (stereo not given in full)	0	x	-4	0	-2	x
O=C(Oc1c(CN2CCOCC2)cc(Cl)c2cccnc12)c1ccccc1Cl	-1	0	1	1	2	71*
N#C[C@H]1[C@@H](c2ccc(C#CC3CCCCC3)cc2)[C@H](CO)N1C(=O)c1cccc(F)c1	0	0	-19	0	-20	x
CCC(=O)Nc1ccc2c(c1)C(=O)N(C)C[C@H](OC)[C@@H](C)CN(C(=O)CC1CC1)[C@H](C)CO2	1	1	-2	0	-4	-3
COCC(=O)Nc1ccc2c(c1)C(=O)N(C)C[C@@H](OC)[C@H](C)CN(CCc1ccccc1)[C@H](C)CO2	1	x	15	0	-5	6
C[C@@H]1C/C=C\C[C@H](c2ccc3c(c2)OCO3)NC(=O)[C@@H](c2ccccc2)CC(=O)N1	x	x	x	0	-11	x
